Assay results as given in ChEMBL document CHEMBL1131454 (J Med Chem, 1998).

Assays:
[1] = biological target: Estrogen receptor (Homo sapiens, UniProt Q92731+P03372); assay: Antagonistic activity was determined in Human estrogen receptor(hER) of CV-1 cells in cotransfection assay.; format: functional, cell-based
[2] = biological target: T1, Progesterone receptor (Homo sapiens, UniProt P06401); assay: Antagonistic activity was determined in Human progesterone receptor(hPR) of CV-1 cells in cotransfection assay.; format: functional, cell-based
T1 sequence (P06401 whole entry): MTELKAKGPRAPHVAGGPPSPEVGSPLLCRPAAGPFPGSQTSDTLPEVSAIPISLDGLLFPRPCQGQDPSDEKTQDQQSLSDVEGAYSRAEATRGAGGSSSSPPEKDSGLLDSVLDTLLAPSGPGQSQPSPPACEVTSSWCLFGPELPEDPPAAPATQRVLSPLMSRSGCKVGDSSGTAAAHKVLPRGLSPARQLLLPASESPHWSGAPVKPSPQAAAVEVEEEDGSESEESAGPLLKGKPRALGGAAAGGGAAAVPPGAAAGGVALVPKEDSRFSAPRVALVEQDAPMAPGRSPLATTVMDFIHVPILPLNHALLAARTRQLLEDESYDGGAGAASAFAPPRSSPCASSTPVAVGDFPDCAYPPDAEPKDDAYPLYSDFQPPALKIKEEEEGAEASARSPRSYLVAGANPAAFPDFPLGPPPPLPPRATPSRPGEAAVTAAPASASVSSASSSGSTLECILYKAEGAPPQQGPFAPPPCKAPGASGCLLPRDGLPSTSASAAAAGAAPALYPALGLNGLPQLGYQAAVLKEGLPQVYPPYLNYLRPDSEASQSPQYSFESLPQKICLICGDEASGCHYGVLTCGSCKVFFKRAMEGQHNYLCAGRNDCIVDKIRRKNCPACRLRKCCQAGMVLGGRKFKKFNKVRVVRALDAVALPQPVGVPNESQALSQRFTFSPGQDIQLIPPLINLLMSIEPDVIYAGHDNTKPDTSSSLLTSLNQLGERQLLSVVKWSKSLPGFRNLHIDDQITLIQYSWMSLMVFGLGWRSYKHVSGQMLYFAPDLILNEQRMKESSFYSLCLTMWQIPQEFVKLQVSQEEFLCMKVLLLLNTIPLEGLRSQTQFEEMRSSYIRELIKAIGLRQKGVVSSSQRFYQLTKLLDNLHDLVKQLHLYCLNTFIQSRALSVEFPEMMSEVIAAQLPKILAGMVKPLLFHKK

[3] = biological target: T1, Progesterone receptor; assay: The binding affinity on Human progesterone receptor (hPR-A) using progesterone as radioligand.
[4] = biological target: T1, Progesterone receptor; assay: Agonistic activity to the human progesterone receptor (hPR)assayed in CV-1 cells in cotransfection assay.; format: functional, cell-based
[5] = biological target: T2, Androgen receptor (Homo sapiens, UniProt P10275)
T2 sequence (P10275 whole entry): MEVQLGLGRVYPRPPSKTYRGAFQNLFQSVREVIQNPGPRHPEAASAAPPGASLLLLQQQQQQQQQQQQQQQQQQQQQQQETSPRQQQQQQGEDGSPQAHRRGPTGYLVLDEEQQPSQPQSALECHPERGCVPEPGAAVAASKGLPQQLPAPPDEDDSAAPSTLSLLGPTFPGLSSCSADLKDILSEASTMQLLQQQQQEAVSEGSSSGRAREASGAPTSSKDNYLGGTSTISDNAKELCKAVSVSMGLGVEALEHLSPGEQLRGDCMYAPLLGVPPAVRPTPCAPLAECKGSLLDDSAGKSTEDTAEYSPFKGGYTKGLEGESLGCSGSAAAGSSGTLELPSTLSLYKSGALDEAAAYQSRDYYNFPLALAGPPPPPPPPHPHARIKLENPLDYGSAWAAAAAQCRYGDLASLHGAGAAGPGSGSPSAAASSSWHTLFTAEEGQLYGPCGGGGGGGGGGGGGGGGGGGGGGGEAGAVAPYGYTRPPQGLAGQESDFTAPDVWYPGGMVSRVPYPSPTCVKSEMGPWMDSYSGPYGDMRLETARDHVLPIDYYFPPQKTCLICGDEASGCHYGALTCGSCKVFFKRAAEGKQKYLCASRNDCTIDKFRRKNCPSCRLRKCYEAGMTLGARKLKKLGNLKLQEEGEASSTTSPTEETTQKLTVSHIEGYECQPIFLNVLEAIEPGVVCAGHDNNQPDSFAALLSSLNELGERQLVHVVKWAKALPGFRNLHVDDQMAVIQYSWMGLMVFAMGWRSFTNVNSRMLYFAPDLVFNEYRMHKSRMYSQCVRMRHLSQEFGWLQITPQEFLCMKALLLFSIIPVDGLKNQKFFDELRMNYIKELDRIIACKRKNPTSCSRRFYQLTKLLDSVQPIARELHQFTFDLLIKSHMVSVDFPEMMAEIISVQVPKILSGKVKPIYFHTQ

[6] = biological target: T3, Progesterone receptor (Homo sapiens) (UniProt P06401); assay: Human progesterone receptor (hPR) antagonist efficacy was determined as a function (%) of maximal inhibition of progesterone at EC50 value.; format: functional
T3 sequence (whole entry): T1 sequence (P06401 whole entry)
Outline: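 hPR antagonist-mode cotransfection in CV-1 cells transiently transfected by calcium phosphate coprecipitation with hPR plasmid, MTV-LUC reporter, pRS-β-Gal and filler DNA. […] Values come from one, two, or at least three experiments in triplicate.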

[7] = biological target: T4, Glucocorticoid receptor (Homo sapiens, UniProt P04150)
T4 sequence (P04150 whole entry): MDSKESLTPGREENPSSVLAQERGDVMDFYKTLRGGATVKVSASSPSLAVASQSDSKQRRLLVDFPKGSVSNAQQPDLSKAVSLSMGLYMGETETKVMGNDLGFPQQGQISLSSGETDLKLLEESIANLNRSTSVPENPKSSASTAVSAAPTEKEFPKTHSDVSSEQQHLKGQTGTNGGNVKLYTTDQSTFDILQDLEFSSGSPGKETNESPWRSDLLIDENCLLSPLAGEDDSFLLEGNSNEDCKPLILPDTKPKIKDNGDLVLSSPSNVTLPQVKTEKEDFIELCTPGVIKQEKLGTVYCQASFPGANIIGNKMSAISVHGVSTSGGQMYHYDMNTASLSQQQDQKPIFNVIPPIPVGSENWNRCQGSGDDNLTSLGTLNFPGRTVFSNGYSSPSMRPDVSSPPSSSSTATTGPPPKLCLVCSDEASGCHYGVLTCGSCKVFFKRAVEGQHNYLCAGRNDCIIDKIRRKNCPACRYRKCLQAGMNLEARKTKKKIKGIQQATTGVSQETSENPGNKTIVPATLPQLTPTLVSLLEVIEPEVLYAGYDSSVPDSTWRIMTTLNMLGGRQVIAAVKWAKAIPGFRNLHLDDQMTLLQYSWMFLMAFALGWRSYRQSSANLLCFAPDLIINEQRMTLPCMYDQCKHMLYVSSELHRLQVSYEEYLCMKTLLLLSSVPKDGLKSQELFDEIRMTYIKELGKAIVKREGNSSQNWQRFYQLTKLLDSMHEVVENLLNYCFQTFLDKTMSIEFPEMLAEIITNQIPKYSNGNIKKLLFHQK

[8] = biological target: T4, Glucocorticoid receptor; remark: listed apart in the source
[9] = biological target: T2, Androgen receptor; remark: listed apart in the source

IC50 [1] [nM]	IC50 [2] [nM]	Ki [3] [nM]	EC50 [4] [nM]	IC50 [5] [nM]	Efficacy [6] [%]	Ki [7] [nM]	IC50 [8] [nM]	Ki [9] [nM]	Compound
1449	> 10000	1.8	16	1220	< 20	60	185	1580	CC1=CC(C)(C)Nc2ccc3c(c21)C(c1ccc(C)c(F)c1)Oc1ccccc1-3 (stereo not drawn)
2395	250	2.3	37	1240	38	80	294	2330	CC1=CC(C)(C)Nc2ccc3c(c21)C(c1ccc(C)cc1)Oc1ccccc1-3 (stereo not drawn)
1037	1100	0.87	17	1240	31	42	166	3500	CC1=CC(C)(C)Nc2ccc3c(c21)C(c1cc(C)cc(Br)c1)Oc1ccccc1-3 (stereo not drawn)
> 10000	3140	0.55	14	481	42	67	115	> 10000	CC1=CC(C)(C)Nc2ccc3c(c21)C(c1ccc(Br)cc1)Oc1ccccc1-3 (stereo not drawn)
1220	> 10000	1.2	14	1430	< 20	147	275	1860	CC1=CC(C)(C)Nc2ccc3c(c21)C(c1ccc(Cl)c(C)c1)Oc1ccccc1-3 (stereo not drawn)
1537	> 10000	2.6	13	315	< 20	44	505	795	CC1=CC(C)(C)Nc2ccc3c(c21)C(c1cccc(C(F)(F)F)c1)Oc1ccccc1-3 (stereo not drawn)
1449	> 10000	0.41	17	2200	< 20	39	171	1460	CC1=CC(C)(C)Nc2ccc3c(c21)C(c1ccc(Cl)c(F)c1)Oc1ccccc1-3 (stereo not drawn)
1095	1140	1.1	8	401	41	34	266	2140	CC1=CC(C)(C)Nc2ccc3c(c21)C(c1cccc(Br)c1)Oc1ccccc1-3 (stereo not drawn)
2632	720	3.4	18	946	42	59	80	5830	CC1=CC(C)(C)Nc2ccc3c(c21)C(c1ccc(Cl)c(Cl)c1)Oc1ccccc1-3 (stereo not drawn)
> 10000	> 10000	1.7	50	1090	< 20	100	225	2580	CC1=CC(C)(C)Nc2ccc3c(c21)C(c1cc(Cl)cc(Cl)c1)Oc1ccccc1-3 (stereo not drawn)

Compound	IC50 [1] [nM]	IC50 [2] [nM]	Ki [3] [nM]	EC50 [4] [nM]	IC50 [5] [nM]	Efficacy [6] [%]	Ki [7] [nM]	IC50 [8] [nM]	Ki [9] [nM]
CC1=CC(C)(C)Nc2ccc3c(c21)C(c1ccc(Cl)cc1)Oc1ccccc1-3 (stereo not drawn)	1803	600	0.7	14	1550	31	152	339	2680
CC1=CC(C)(C)Nc2ccc3c(c21)C(c1cccc(Cl)c1)Oc1ccccc1-3 (stereo not drawn)	1480	930	0.43	18	253	37	58	136	1530
